Assay results of several laboratories.
Protocols differ between the studies behind these lines.
Read-out: cell growth or viability

`COc1cc(/C=C/C(=O)CC(=O)/C=C/c2ccc(O)c(OC)c2)ccc1O` gave an IC50 of over 25 µM (LLC-PK1; MTT; 72 h).
`CC(C)c1cc(C(=O)N2Cc3ccccc3C2)c(O)c2c1C(=O)CC2` gave an IC50 of 55.6 µM (UMUC3; ATP luminescence; 72 h).
`CCN(CC)CCNC(=O)c1c(C)[nH]c(/C=C2\C(=O)Nc3ccc(F)cc32)c1C` has an IC50 of 4.43 µM (Swiss-3T3; 72 h).
`COc1ccc(/C=C/C(=O)/C=C/c2c(C)nn(-c3cccc([N+](=O)[O-])c3)c2Cl)cc1OC` gave an IC50 of 21 µM (LLC-PK1; MTT; 72 h).
`CC(C)/N=C1\c2cc(C(N)=O)nc3c(N)c(Cl)c(N)c(c23)N1C` has an IC50 of 0.5 µM (HCC44).
With `CC(=O)O[C@H]1C(=O)[C@@]2(C)[C@H]([C@H](OC(=O)c3ccccc3)[C@]3(O)C[C@H](OC(=O)[C@H](O)[C@@H](NC(=O)c4ccccc4)c4ccccc4)C(C)=C1C3(C)C)[C@]1(OC(C)=O)CO[C@@H]1C[C@@H]2O` the IC50 was 0.00026 µM (A2780; fluorescence; 72 h).
With `COc1cc2c(Oc3ccc(NC(=O)C4(C(=O)Nc5ccc(F)cc5)CC4)cc3F)ccnc2cc1OCCCN1CCOCC1` the IC50 was 0.22 µM (RD; 72 h).
The IC50 of `CS(=O)(=O)c1ccc(-n2cc(C=N/N=c3\[nH]c(-c4ccc(Br)cc4)cs3)c(-c3ccc([N+](=O)[O-])cc3)n2)cc1` is reported as 36.6 µM (F180; MTT; 48 h).
For `COc1cccc2c1C(=O)c1c(O)c3c(c(O)c1C2=O)C[C@@](O)(C(=O)CO)C[C@@H]3O[C@H]1C[C@H](N)[C@H](O)[C@H](C)O1`, the IC50 was 17.8 µM (Caco-2; MTT; 48 h).
`COc1ccc(-c2nn(-c3ccc(S(C)(=O)=O)cc3)cc2C=N/N=c2\[nH]c(-c3ccc([N+](=O)[O-])cc3)cs2)cc1` gave an IC50 of 28.5 µM (F180; MTT; 48 h).
The IC50 of `Cc1ncn2c(=O)n(C)nnc12` is reported as 7 µM (U-118-MG; resazurin; 7 days).
`O=C(/C=C/c1ccc(O)c(O)c1)O[C@@H]1C[C@](O)(C(=O)O)C[C@@H](O)[C@H]1O` gave an IC50 of 30.1 µM (RD; WST-1; 48 h).
With `CC(C)c1cc(C(=O)N2Cc3ccccc3C2)c(O)c2c1CCCC2=O` the IC50 was over 100 µM (UMUC3; ATP luminescence; 72 h).
With `CS(=O)(=O)c1ccc(-n2cc(/C=N/N=c3\[nH]c(-c4ccc(Br)cc4)cs3)c(-c3ccc(Br)cc3)n2)cc1` the IC50 was 59.8 µM (F180; MTT; 48 h).
For `CN(C)C/C=C/C(=O)Nc1cc2c(Nc3ccc(F)c(Cl)c3)ncnc2cc1O[C@H]1CCOC1`, the IC50 was 3.1 µM (Caco-2; MTT; 72 h).
For `CNC(=O)c1ccc(N2C(=S)N(c3cnc(C#N)c(C(F)(F)F)c3)C(=O)C23CCC3)cc1F`, the IC50 was 1.1 µM (LAPC4; ATP luminescence; 6 days).
The IC50 of `CON=C1CCc2c(O)c(C(=O)N3Cc4ccccc4C3)cc(C(C)C)c21` is reported as 78.2 µM (UMUC3; ATP luminescence; 72 h).
`O=c1c(O)c(-c2ccc(O)cc2)oc2cc(O)cc(O)c12` has an IC50 of 54.1 µM (RD; WST-1; 48 h).
With `Cn1nnc2c(C(N)=O)ncn2c1=O` the IC50 was 944 µM (U-118-MG; MTT; 72 h).
The IC50 of `C=C1Cc2c(O)c(C(=O)N3Cc4ccccc4C3)cc(C(C)C)c2C1=O` is reported as over 100 µM (UMUC3; ATP luminescence; 72 h).
`CC(C)C[C@H](NC(=O)[C@H](Cc1ccccc1)NC(=O)c1cnccn1)B(O)O` gave an IC50 of 0.015 µM (LoVo; ATP luminescence).
